Laboratory results from ChEMBL document CHEMBL3779864, “Dual Alleviation of Acute and Neuropathic Pain by Fused Opioid Agonist-Neurokinin 1 Antagonist Peptidomimetics” (ACS Med Chem Lett, 2015).
The source made the active and inactive calls. The calls are words filed in the database; no cut-off is given here.

Key:
Rattus norvegicus [1] = species on record: Rattus norvegicus; assay: Antinociceptive activity in Wistar rat model of chronic constriction injury-induced neuropathic pain assessed as reduction in allodynia at 1 nmol, it QD for 6 consecutive days by von Frey test; format: functional, organism-based
Method in brief: (§1)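 Rats with chronic constriction injury of the sciatic nerve, dosed intrathecally once daily for 6 consecutive days starting day 7 post-CCI. Allodynia measured by von Frey, hyperalgesia by cold plate. Doses: morphine 3.5 nmol, hybrids 0.8 or 1 nmol. Compared with vehicle-treated CCI rats and with morphine-treated CCI rats.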

Rattus norvegicus [2] = species on record: Rattus norvegicus; assay: Antinociceptive activity in Wistar rat model of chronic constriction injury-induced neuropathic pain assessed as reduction in hyperalgesia at 1 nmol, it QD for 6 consecutive days by cols plate test; format: functional, organism-based; method in brief: as §1
Rattus norvegicus [3] = species on record: Rattus norvegicus; assay: Antinociceptive activity in Wistar rat model of chronic constriction injury-induced neuropathic pain assessed as reduction in hyperalgesia at 1 nmol, it QD for 6 consecutive days measured on day-4 and day-5 by cold plate test relative to morphine; format: functional, organism-based; method in brief: as §1
Rattus norvegicus [4] = assay: Antinociceptive activity in Wistar rat model of chronic constriction injury-induced neuropathic pain assessed as reduction in hyperalgesia at 3.5 nmol dosed on day7 after tolerance development with compound13 dosed at 1 nmol, it QD for 6 days by cold plate test; format: functional, organism-based
Method in brief: (§2)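 Cross-tolerance design in CCI rats: intrathecal dosing once daily for 6 days from day 7 post-CCI (morphine 3.5 nmol, hybrids 0.8 or 1 nmol). On day 7 of dosing (day 14 post-CCI), morphine-tolerant rats received a single hybrid dose and hybrid-tolerant rats received morphine 3.5 nmol. Read by von Frey or cold plate and compared with pretest, day 1 and day 6.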

Rattus norvegicus [5] = assay: Antinociceptive activity in Wistar rat model of chronic constriction injury-induced neuropathic pain assessed as reduction in hyperalgesia at 1 nmol dosed on day7 after tolerance development with morphine dosed at 3.5 nmol, it QD for 6 days by cold plate test; format: functional, organism-based; method in brief: as §2
Rattus norvegicus [6] = assay: Antinociceptive activity in Wistar rat model of chronic constriction injury-induced neuropathic pain assessed as reduction in allodynia at 1 nmol dosed on day7 after tolerance development with morphine dosed at 3.5 nmol, it QD for 6 days by von Frey test; format: functional, organism-based; method in brief: as §2
Substance-P receptor = Substance-P receptor (Homo sapiens, UniProt P25103); assay: Displacement of [3H]SP from human NK1 receptor transfected in CHO cells by liquid scintillation counting method; format: cell-based
Sequence of Substance-P receptor (P25103 whole entry): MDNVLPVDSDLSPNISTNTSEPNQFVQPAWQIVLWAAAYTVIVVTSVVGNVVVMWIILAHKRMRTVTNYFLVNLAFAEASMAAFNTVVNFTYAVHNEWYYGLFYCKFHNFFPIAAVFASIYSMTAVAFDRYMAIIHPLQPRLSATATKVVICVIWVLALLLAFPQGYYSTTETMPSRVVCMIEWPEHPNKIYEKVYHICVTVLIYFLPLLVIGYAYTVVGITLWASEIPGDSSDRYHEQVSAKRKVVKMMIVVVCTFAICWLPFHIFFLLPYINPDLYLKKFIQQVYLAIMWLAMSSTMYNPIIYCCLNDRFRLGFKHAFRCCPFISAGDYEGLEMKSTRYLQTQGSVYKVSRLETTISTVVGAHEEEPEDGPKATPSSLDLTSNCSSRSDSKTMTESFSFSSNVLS
Method in brief: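 hNK1 receptor expressed in CHO cells, measured as [3H]SP displacement. Values are means of 3–4 experiments.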

Mu-type opioid receptor [7] = biological target: Mu-type opioid receptor (Cavia porcellus, UniProt P97266); assay: Agonist activity at mu opioid receptor in guinea pig ileum assessed as inhibition of electrically-stimulated muscle contraction; format: tissue-based
Sequence of Mu-type opioid receptor (Cavia porcellus, UniProt P97266) (P97266 whole entry): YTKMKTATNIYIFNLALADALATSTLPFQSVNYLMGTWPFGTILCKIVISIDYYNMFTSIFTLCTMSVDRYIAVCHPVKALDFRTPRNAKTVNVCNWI
Method in brief: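 Guinea pig ileum preparation used as the MOR-representative functional assay. Values are means of 3–4 experiments.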

[8] = biological target: Delta-type opioid receptor (Mus musculus, UniProt P32300); assay: Agonist activity at delta opioid receptor in mouse vas deferens assessed as inhibition of electrically-stimulated muscle contraction; format: tissue-based
Sequence of Delta-type opioid receptor (Mus musculus, UniProt P32300) (P32300 whole entry): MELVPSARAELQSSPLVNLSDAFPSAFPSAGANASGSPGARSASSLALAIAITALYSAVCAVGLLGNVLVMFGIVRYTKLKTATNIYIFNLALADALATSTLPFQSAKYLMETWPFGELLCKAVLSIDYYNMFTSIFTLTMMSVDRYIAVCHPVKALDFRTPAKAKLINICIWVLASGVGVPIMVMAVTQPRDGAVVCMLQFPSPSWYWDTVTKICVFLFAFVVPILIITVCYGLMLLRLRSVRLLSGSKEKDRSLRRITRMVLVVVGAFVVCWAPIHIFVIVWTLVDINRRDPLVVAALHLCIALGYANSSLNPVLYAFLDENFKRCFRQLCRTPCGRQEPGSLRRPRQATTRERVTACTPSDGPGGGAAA
Method in brief: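 Electrically stimulated mouse vas deferens, a DOR-representative tissue assay. Means of 3–4 experiments.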

Mu-type opioid receptor [9] = biological target: Mu-type opioid receptor (Rattus norvegicus, UniProt P33535); assay: Displacement of [3H]DAMGO from mu opioid receptor in rat brain membrane after 2 hrs; format: cell membranes
Sequence of Mu-type opioid receptor (Rattus norvegicus, UniProt P33535) (P33535 whole entry): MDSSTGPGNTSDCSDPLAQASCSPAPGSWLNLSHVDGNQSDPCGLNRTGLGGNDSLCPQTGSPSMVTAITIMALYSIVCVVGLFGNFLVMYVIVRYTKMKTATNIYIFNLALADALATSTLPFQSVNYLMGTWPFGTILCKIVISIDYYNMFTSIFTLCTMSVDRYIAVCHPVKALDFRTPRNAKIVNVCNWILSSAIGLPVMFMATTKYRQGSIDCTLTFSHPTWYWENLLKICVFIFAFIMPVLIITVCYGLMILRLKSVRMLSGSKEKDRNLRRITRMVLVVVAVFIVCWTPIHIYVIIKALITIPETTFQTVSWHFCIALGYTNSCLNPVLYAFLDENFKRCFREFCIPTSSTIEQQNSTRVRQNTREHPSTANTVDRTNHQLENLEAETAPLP
Method in brief: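 Rat brain membranes, with [3H]DAMGO as the MOR radioligand, measured as displacement binding. Values are means of 3–4 experiments.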

[10] = biological target: Delta-type opioid receptor (Rattus norvegicus, UniProt P33533); assay: Displacement of [3H]DSLET from delta opioid receptor in rat brain membrane after 2 hrs; format: cell membranes
Sequence of Delta-type opioid receptor (Rattus norvegicus, UniProt P33533) (P33533 whole entry): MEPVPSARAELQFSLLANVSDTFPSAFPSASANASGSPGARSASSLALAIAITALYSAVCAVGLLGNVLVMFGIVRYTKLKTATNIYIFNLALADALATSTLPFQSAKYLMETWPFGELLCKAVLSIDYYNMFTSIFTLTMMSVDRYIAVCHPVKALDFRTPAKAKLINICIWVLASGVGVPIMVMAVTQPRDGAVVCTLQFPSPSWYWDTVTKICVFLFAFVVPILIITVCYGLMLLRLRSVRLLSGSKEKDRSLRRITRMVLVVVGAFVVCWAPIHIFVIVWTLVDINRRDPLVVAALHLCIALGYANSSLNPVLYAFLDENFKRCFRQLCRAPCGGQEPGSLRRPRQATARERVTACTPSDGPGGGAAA
Method in brief: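 Rat brain membranes, with [3H]DSLET as the DOR radioligand, measured as displacement binding. Values are means of 3–4 experiments.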

Rattus norvegicus [11] = species on record: Rattus norvegicus; assay: Antinociceptive activity in naive Wistar rat at 10 nmol, it after 30 mins by tail flick test analysis; format: functional, organism-based
Method in brief: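 Naïve rats dosed intrathecally, compared with vehicle-treated naïve rats. Tail-flick latency read 30 min after administration.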

Rattus norvegicus [12] = species on record: Rattus norvegicus; assay: Antinociceptive activity in Wistar rat model of chronic constriction injury-induced neuropathic pain assessed as reduction in hyperalgesia at 0.8 to 3.5 nmol after 30 mins by cold plate test; format: functional, organism-based
Method in brief: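 Rats underwent chronic constriction injury of the sciatic nerve. Seven days later, drug was given intrathecally as single injections at increasing doses. Hyperalgesia was read by cold plate test 30 min after dosing and compared with vehicle-treated CCI rats.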

Rattus norvegicus [13] = species on record: Rattus norvegicus; assay: Antinociceptive activity in Wistar rat model of chronic constriction injury-induced neuropathic pain assessed as reduction in allodynia at 0.8 to 3.5 nmol after 30 mins by von Frey test; format: functional, organism-based
Method in brief: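 Rats underwent chronic constriction injury of the sciatic nerve. Seven days later, drug was given intrathecally as single injections at increasing doses. Allodynia was read by von Frey test 30 min after dosing and compared with vehicle-treated CCI rats.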

Rattus norvegicus [14] = species on record: Rattus norvegicus; assay: Potency index, ratio of antinociceptive activity of compound at 8 to 10 nmol, it to antinociceptive activity of morphine at 35 nmol, it in naive Wistar rat after 30 mins; format: functional
Rattus norvegicus [15] = assay: Potency index, ratio of antiallodynic effect of compound to antiallodynic effect of morphine in it dosed naive Wistar rat at 0.8 to 3.5 nmol after 30 mins by cold plate test; format: functional
Rattus norvegicus [16] = species on record: Rattus norvegicus; assay: Antinociceptive activity in Wistar rat model of chronic constriction injury-induced neuropathic pain assessed as reduction in allodynia at 3.5 nmol, it QD for 6 consecutive days by von Frey test; format: functional, organism-based; method in brief: as §1
Rattus norvegicus [17] = assay: Antinociceptive activity in Wistar rat model of chronic constriction injury-induced neuropathic pain assessed as reduction in hyperalgesia at 3.5 nmol dosed on day7 after tolerance development with compound12 dosed at 0.8 nmol, it QD for 6 days by cold plate test; format: functional, organism-based; method in brief: as §2
Rattus norvegicus [18] = species on record: Rattus norvegicus; assay: Antinociceptive activity in naive Wistar rat at 35 nmol, it after 2 hrs by tail flick test analysis; format: functional, organism-based
Rattus norvegicus [19] = species on record: Rattus norvegicus; assay: Antinociceptive activity in Wistar rat model of chronic constriction injury-induced neuropathic pain assessed as reduction in hyperalgesia at 3.5 nmol, it QD for 6 consecutive days by cols plate test; format: functional, organism-based; method in brief: as §1
Rattus norvegicus [20] = assay: Antinociceptive activity in it dosed naive Wistar rat after 30 mins by tail flick test analysis; format: functional, organism-based
Method in brief: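 Naïve rats were dosed intrathecally at several doses. Tail-flick latency was read 30 min after dosing and compared with vehicle-treated naïve rats.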

Rattus norvegicus [21] = species on record: Rattus norvegicus; assay: Antinociceptive activity in Wistar rat model of chronic constriction injury-induced neuropathic pain assessed as reduction in hyperalgesia at 0.8 nmol, it QD for 6 consecutive days by cols plate test; format: functional, organism-based
Method in brief: (§3)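 Starting day 7 after sciatic nerve CCI, rats got 0.8 nmol i.t. once daily for 6 consecutive days. Allodynia was read by von Frey and hyperalgesia by cold plate. Comparisons were against vehicle-treated CCI rats and against rats given morphine 3.5 nmol i.t. on the same schedule.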

Rattus norvegicus [22] = species on record: Rattus norvegicus; assay: Antinociceptive activity in Wistar rat model of chronic constriction injury-induced neuropathic pain assessed as reduction in hyperalgesia at 0.8 nmol, it QD for 6 consecutive days measured on day-4 and day-5 by cold plate test relative to morphine; format: functional, organism-based; method in brief: as §3
Rattus norvegicus [23] = assay: Antinociceptive activity in Wistar rat model of chronic constriction injury-induced neuropathic pain assessed as reduction in hyperalgesia at 0.8 nmol dosed on day7 after tolerance development with morphine dosed at 3.5 nmol, it QD for 6 days by cold plate test; format: functional, organism-based
Method in brief: (§4)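 Rats with sciatic nerve CCI got morphine 3.5 nmol i.t. once daily for 6 days, starting day 7 after CCI. On day 7 of repeated dosing (day 14 after CCI) they received a single i.t. dose of 0.8 nmol. Allodynia was read by von Frey and hyperalgesia by cold plate. Each was compared with pretest, with day 6 and with day 1 of dosing.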

Rattus norvegicus [24] = assay: Antinociceptive activity in Wistar rat model of chronic constriction injury-induced neuropathic pain assessed as reduction in allodynia at 0.8 nmol dosed on day7 after tolerance development with morphine dosed at 3.5 nmol, it QD for 6 days by von Frey test; format: functional, organism-based; method in brief: as §4
Rattus norvegicus [25] = species on record: Rattus norvegicus; assay: Antinociceptive activity in naive Wistar rat at 8 nmol, it after 2 hrs by tail flick test analysis; format: functional, organism-based
Method in brief: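 Naïve rats got an intrathecal dose. The tail-flick response was followed over time up to 2 h after dosing.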

Rattus norvegicus [26] = species on record: Rattus norvegicus; assay: Antinociceptive activity in Wistar rat model of chronic constriction injury-induced neuropathic pain assessed as reduction in allodynia at 0.8 nmol, it QD for 6 consecutive days by von Frey test; format: functional, organism-based; method in brief: as §3

Row | SMILES | Ki (Substance-P receptor) [µM] | IC50 (Mu-type opioid receptor [7]) [µM] | IC50 [8] [µM] | Ki (Mu-type opioid receptor [9]) [µM] | Ki [10] [µM] | Activity (Rattus norvegicus [12]) | Activity (Rattus norvegicus [13]) | Ratio (Rattus norvegicus [14]) | Activity (Rattus norvegicus [16]) | further results
1 | Cc1cc(O)cc(C)c1C[C@H](N)C(=O)N[C@H](CCCNC(=N)N)C(=O)N[C@H]1Cc2ccccc2CN(CCC(=O)N(C)[C@@H]2CCN(C(=O)c3cc(C(F)(F)F)cc(C(F)(F)F)c3)C[C@@H]2c2ccccc2)C1=O | 0.0014 | 0.013 | 0.0126 | 0.00182 | 0.0112 | Active | Active | 3.5 | inactive | Activity (Rattus norvegicus [1]): inactive; Activity (Rattus norvegicus [2]): inactive; Activity (Rattus norvegicus [3]): Active; Activity (Rattus norvegicus [4]): Active; Activity (Rattus norvegicus [5]): Active; Activity (Rattus norvegicus [6]): Active; Activity (Rattus norvegicus [11]): Active; Ratio (Rattus norvegicus [15]): 3.5
2 | CN1CC[C@]23c4c5ccc(O)c4O[C@H]2[C@@H](O)C=C[C@H]3[C@H]1C5 [MORPHINE] | – | – | – | – | – | Active | Active | 3.5 | inactive | Activity (Rattus norvegicus [17]): Active; Activity (Rattus norvegicus [18]): Active; Activity (Rattus norvegicus [19]): Active
3 | Cc1cc(O)cc(C)c1C[C@H](N)C(=O)N[C@H](CCCNC(=N)N)C(=O)N[C@@H](Cc1ccccc1)C(=O)N[C@@H](CCCCN)C(=O)N1CC[C@@H](C(=O)N(C)Cc2cc(C(F)(F)F)cc(C(F)(F)F)c2)[C@H](c2ccccc2)C1 | 0.0012 | 0.658 | 0.349 | 0.0398 | 0.339 | – | – | – | – | –
4 | CN[C@@H]1CCN(C(=O)c2cc(C(F)(F)F)cc(C(F)(F)F)c2)C[C@@H]1c1ccccc1 | – | – | – | – | – | Active | Active | – | inactive | Activity (Rattus norvegicus [20]): inactive
5 | Cc1cc(O)cc(C)c1C[C@H](N)C(=O)N[C@H](CCCNC(=N)N)C(=O)N[C@@H](Cc1ccccc1)C(=O)N[C@@H](CCCCN)CC(=O)N1CC[C@@H](C(=O)N(C)Cc2cc(C(F)(F)F)cc(C(F)(F)F)c2)[C@H](c2ccccc2)C1 | 0.0022 | 0.538 | 1.66 | 0.0202 | > 1 | – | – | – | – | –
6 | Cc1cc(O)cc(C)c1C[C@H](N)C(=O)N[C@H](CCCNC(=N)N)C(=O)N[C@@H](Cc1ccccc1)C(=O)N[C@@H](CCCCN)C(=O)N1CCN([C@@H]2CCN(C(=O)c3cc(C(F)(F)F)cc(C(F)(F)F)c3)C[C@@H]2c2ccccc2)CC1 | 0.00099 | 0.137 | 0.384 | 0.00991 | 0.533 | – | – | – | – | –
7 | Cc1cc(O)cc(C)c1C[C@H](N)C(=O)N[C@H](CCCNC(=N)N)C(=O)N[C@@H](Cc1ccccc1)C(=O)N[C@@H](CCCCN)C(=O)N(C)[C@@H]1CCN(C(=O)c2cc(C(F)(F)F)cc(C(F)(F)F)c2)C[C@@H]1c1ccccc1 | 0.0011 | 0.0702 | 0.814 | 0.054 | > 1 | – | – | – | – | –
8 | Cc1cc(O)cc(C)c1C[C@H](N)C(=O)N[C@H](CCCNC(=N)N)C(=O)N[C@@H](Cc1ccccc1)C(=O)N[C@@H](CCCCN)CC(N)=O | – | 0.0059 | 0.0077 | 0.000187 | 0.29 | – | – | – | – | –
9 | Cc1cc(O)cc(C)c1C[C@H](N)C(=O)N[C@H](CCCNC(=N)N)C(=O)N[C@H]1Cc2ccccc2CN(CCC(=O)N2CCN([C@@H]3CCN(C(=O)c4cc(C(F)(F)F)cc(C(F)(F)F)c4)C[C@@H]3c3ccccc3)CC2)C1=O | 0.0014 | 0.0203 | 0.0141 | 0.00118 | 0.0106 | Active | Active | 3.5 | inactive | Activity (Rattus norvegicus [21]): Active; Activity (Rattus norvegicus [22]): Active; Activity (Rattus norvegicus [4]): Active; Activity (Rattus norvegicus [23]): Active; Activity (Rattus norvegicus [24]): Active; Activity (Rattus norvegicus [25]): Active; Ratio (Rattus norvegicus [15]): 3.5; Activity (Rattus norvegicus [26]): inactive
10 | Cc1cc(O)cc(C)c1C[C@H](N)C(=O)N[C@H](CCCNC(=N)N)C(=O)N[C@H]1Cc2ccccc2CN(CCC(=O)N2CC[C@@H](C(=O)N(C)Cc3cc(C(F)(F)F)cc(C(F)(F)F)c3)[C@H](c3ccccc3)C2)C1=O | 0.0019 | 0.0301 | 0.0103 | 0.00307 | 0.00707 | – | – | – | – | –
